Test results published in PMC6590913 (Journal of medicinal chemistry, 2019).
Values belong to the compound of their own block, whether it stands above or below them.

Key:
[1] = test system: Rho/MRTF/SRF-mediated gene transcription (SRE.L); test: Gα12-stimulated SRE.L luciferase reporter assay in PC3 cells; type: cell-based; settings: for SRE.L activity: Table 2 sidechain SAR, PC3 cells; for IC50: Homo sapiens, PC-3, read-out: SRE.L IC50
Method in brief: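 PC-3 cells plated at 20,000/well in DMEM with 10% FBS. Next day they were lipofected with 56 ng SRE.L luciferase reporter plus 2 ng/well Gα12 Q231L or pcDNA. After 4 h, medium was switched to 0.5% FBS DMEM, and compound or DMSO was added overnight. Viability was then read by WST-1 (450 nm), and cells were lysed for luciferase. Mean of n = 3.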

[2] = test system: Rho/MRTF/SRF-mediated gene transcription (SRE.L); test: Gα12-stimulated SRE.L luciferase reporter assay in HEK293T cells; type: cell-based; settings: for SRE.L activity: Figure 4, HEK293T cells, analogs with modified thioether
CTGF gene expression = test: qPCR for LPA-stimulated expression of CTGF in primary dermal fibroblasts; type: cell-based, human; settings: for Effect on CTGF gene expression: then LPA 1 h, primary human dermal fibroblasts
[3] = test system: bleomycin-induced dermal fibrosis; test: Bleomycin-induced dermal fibrosis in mice; type: in vivo, mouse
[4] = test system: Rho/MRTF/SRF-mediated gene transcription (SRE.L); test: SRE.L luciferase reporter assay, cell line not stated; type: cell-based; settings: for SRE.L activity: Figure 3, heterocycle and carboxylic acid replacements
Method in brief: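 Gα12-stimulated SRE.L luciferase reporter in transiently transfected PC-3 or HEK293T cells. PC-3 format: 20,000 cells/well in 10% FBS/DMEM, next day co-transfected with SRE.L luciferase reporter plus Gα12 Q231L or empty pcDNA (Lipofectamine 2000). After 4 h, switched to 0.5% FBS/DMEM with test compound or DMSO overnight. WST-1 viability read at 450 nm, then lysis and luciferase read.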

cells of the SRE.L assay = test: Cytotoxicity in the SRE.L assay determined by CellTiter-Fluor; type: cell-based
[5] = test system: bleomycin-induced lung fibrosis; settings: mice, dose of 300 mg/kg; cited from earlier work
[6] = Cytotoxicity in the SRE.L assay determined by CellTiter-Fluor; type: cell-based; settings: human, cells of the SRE.L assay
[7] = test system: bleomycin-induced dermal fibrosis; settings: mice; cited from earlier work
[8] = Pharmacokinetic studies in mice; type: in vivo, female CD-1 mice; settings: mouse, IV
Method in brief: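 Female CD-1 mice were dosed iv and/or po, with compound in 15% DMSO/15% PEG-400/70% PBS (v/v). Blood (50 μL) was sampled at 0.5, 2, 4 and 7 h, and plasma was frozen at -80 °C. Plasma levels were measured by a validated LC–MS/MS method. Parameters were derived non-compartmentally.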

Structure (SMILES): CCOC(=O)CCSc1nnc(-c2ccc(Cl)cc2Cl)o1 [compound 6, Ethyl 3-((5-(2,4-dichlorophenyl)-1,3,4-oxadiazol-2-yl)thio)propanoate]
SRE.L activity [1]: maintained activity

IC50 [1]: 0.0012 nM
Structure (SMILES): O=C(O)CCCSc1nnc(-c2ccc(C3CC3)cc2Cl)o1 [19f, 4-((5-(2-chloro-4-cyclopropylphenyl)-1,3,4-oxadiazol-2-yl)thio)butanoic acid]
Improvement in SRE.L potency relative to 8s ([2]; Me replaced by c-Pr): 100 fold
Effect on CTGF gene expression (CTGF gene expression; 48 h pre-treatment): neither 8j nor 19f had any significant effect
Potency on CTGF gene expression relative to 8j (CTGF gene expression; 72 h pre-treatment): ~ 100 x
Effect on CTGF gene expression (CTGF gene expression; 72 h pre-treatment): dose-dependently reduced CTGF gene expression
Bleomycin-induced dermal fibrosis ([3]; 3 and 10 mg/kg PO, both doses, 14 days): significantly reduced bleomycin-induced dermal fibrosis
In vivo potency relative to 8j ([3]; bleomycin-induced dermal fibrosis): at least 3 fold

Structure (SMILES): O=C(O)CCSc1nnc(-c2ccncc2)o1 [compound 23]
SRE.L activity [4]: complete loss in activity

IC50 [1]: > 100000 nM
Structure (SMILES): CNC(=O)CCSc1nnc(-c2ccc(Cl)cc2Cl)o1 [compound 9, 3-((5-(2,4-dichlorophenyl)-1,3,4-oxadiazol-2-yl)thio)-N-methylpropanamide]
SRE.L activity [1]: unsuccessful

IC50 ([4]; read-out: SRE.L assay IC50): > 100 µM
Structure (SMILES): Cc1ccc(=O)n(-c2ccccc2)c1 [Pirfenidone, reference compound]
Concentration above which cytotoxic (cells of the SRE.L assay; CellTiter-Fluor): > 100 µM
CTGF expression, % control (CTGF gene expression; at 10^−5 M): 91 % control
Effect on bleomycin-induced lung fibrosis [5]: attenuate bleomycin-induced lung fibrosis

Structure (SMILES): O=C(O)CCSc1nnc(-c2cccnc2)o1 [compound 22]
SRE.L activity [4]: complete loss in activity

Structure (SMILES): c1ccc(-c2nnc(SCCC3OCCCO3)o2)cc1 [compound 28]
SRE.L activity [4]: abolished activity

Structure (SMILES): O=C(O)CCCOc1nnc(-c2ccc(Cl)cc2Cl)o1 [compound 11, 4-((5-(2,4-dichlorophenyl)-1,3,4-oxadiazol-2-yl)oxy)butanoic acid]
SRE.L activity [2]: almost complete loss in activity

IC50 [1]: 43 nM
Structure (SMILES): O=C(O)CCCCSc1nnc(-c2ccc(Cl)cc2Cl)o1 [8r, 5-((5-(2,4-dichlorophenyl)-1,3,4-oxadiazol-2-yl)thio)pentanoic acid]

Structure (SMILES): O=C(O)CCCSc1nnc(-c2ccc(Br)cc2Cl)o1 [8x, 4-((5-(4-bromo-2-chlorophenyl)-1,3,4-oxadiazole-2-yl)thio)butanoic acid]
Improvement in SRE.L activity relative to 8q ([2]; 4-Cl replaced by 4-Br): 10 fold

Structure (SMILES): O=C(O)CCCc1nnc(-c2ccc(Cl)cc2Cl)o1 [compound 29]
SRE.L activity [2]: almost complete loss in activity

Structure (SMILES): Cc1occc1-c1nnc(SCCC(=O)O)o1 [compound 24]
SRE.L activity [4]: complete loss in activity

Structure (SMILES): O=C(O)CSCc1nnc(-c2ccc(Cl)cc2Cl)o1 [compound 13, 2-(((5-(2,4-dichlorophenyl)-1,3,4-oxadiazol-2-yl)methyl)thio)acetic acid]
SRE.L activity [2]: almost complete loss in activity

IC50 [1]: > 100000 nM
Structure (SMILES): O=C(O)CSc1nnc(-c2ccc(Cl)cc2Cl)o1 [8p]
SRE.L activity [1]: activity was completely lost

Structure (SMILES): COC(=O)c1ccc2c(c1)NC(=O)/C2=C(\Nc1ccc(N(C)C(=O)CN2CCN(C)CC2)cc1)c1ccccc1 [Nintedanib]
IC50 [6]: < 30 µM
Cytotoxicity (cells of the SRE.L assay; at 10 uM): some cytotoxicity
Cytotoxicity in the CTGF assay (CTGF gene expression; at 10^−5 M): cytotoxic
CTGF expression, % of DMSO control (CTGF gene expression; at 10^−6 M): 45 % of DMSO control
Minimum dose effective at preventing bleomycin-induced dermal thickness [7]: 30 mg/kg/day

Structure (SMILES): O=C(O)CCSc1nnc(-c2ccc(Cl)cc2Cl)o1 [8j, 3-((5-(2,4-dichlorophenyl)-1,3,4-oxadiazol-2-yl)thio)propanoic acid]
Effect on CTGF gene expression (CTGF gene expression; 48 h pre-treatment): neither 8j nor 19f had any significant effect
Effect on CTGF gene expression (CTGF gene expression; 72 h pre-treatment): dose-dependently reduced CTGF gene expression
Bleomycin-induced fibrotic effects (dermal thickness and hydroxyproline content) vs bleomycin/vehicle control ([3]; 10 mg/kg PO, 14 days): significant effects
Bleomycin-induced fibrotic effects (dermal thickness and hydroxyproline content) ([3]; 0.1, 1 and 10 mg/kg/day by oral gavage, 14 days): dose-dependently reduce

Structure (SMILES): O=C(O)CCCS(=O)(=O)c1nnc(-c2ccc(Cl)cc2Cl)o1 [compound 21, 4-((5-(2,4-dichlorophenyl)-1,3,4-oxadiazol-2-yl)sulfonyl)butanoic acid]
SRE.L activity [2]: activity was lost

clearance rate relative to 8j [8]: ~3 fold
Structure (SMILES): O=C(O)CCCSc1nnc(-c2ccc(Cl)cc2Cl)o1 [8q, 4-((5-(2,4-dichlorophenyl)-1,3,4-oxadiazol-2-yl)thio)butanoic acid]
